# Reference: ChEMBL document CHEMBL1137607, “De novo discovery of serotonin N-acetyltransferase inhibitors” (J Med Chem, 2007)
# Active and inactive are the calls of the source. The calls are words filed in the database; no cut-off is given here.
# How the values were obtained:
# [1] = target: T1, Serotonin N-acetyltransferase (Ovis aries, UniProt Q29495); experiment: Inhibition of ovine AANAT by spectrophotometric assay
# [2] = target: Serotonin N-acetyltransferase (Ovis aries) (UniProt Q29495); conditions: at 100 µM
# [3] = target: Serotonin N-acetyltransferase (Ovis aries) (UniProt Q29495); conditions: at 100 µM; remark: listed apart in the source
# [4] = target: Serotonin N-acetyltransferase (Ovis aries) (UniProt Q29495); conditions: at 100 µM; remark: listed apart in the source
# [5] = target: Serotonin N-acetyltransferase (Ovis aries) (UniProt Q29495); conditions: at 100 µM; remark: listed apart in the source
# [6] = Inhibition of melatonin biosynthesis in rat pinealocytes; format: functional, cell-based
# [7] = target: Histone acetyltransferase KAT2B (Homo sapiens) (UniProt Q92831); experiment: Inhibition of PCAF HAT at 50 uM
# Summary of the method: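 Radioactive HAT assay on purified PCAF HAT catalytic domain (10 nM), with histone H3 residues 1-20 (10 μM) as substrate, in 50 mM Tris-HCl pH 8.0, 1 mM DTT, 0.1 mM EDTA, 50 μg/mL BSA, 3.3% DMSO, 30 °C. Inhibitor tested at 0-50 μM. Started with 20 μM [14C]-AcCoA and quenched after 5 min. Gel separation, phosphorimaging against [14C]-BSA standard, no-enzyme background subtracted, duplicates.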
# [8] = target: T1, Serotonin N-acetyltransferase; experiment: Inhibition of ovine AANAT by TLC-based radioactive assay
# [9] = Toxicity in rat pinealocytes; format: cell-based; conditions: in vitro
# [10] = target: Serotonin N-acetyltransferase (Ovis aries) (UniProt Q29495); experiment: Inhibition of ovine AANAT in presence of Triton X-100 at 25 uM by spectrophotometric assay
# [11] = target: Serotonin N-acetyltransferase (Ovis aries) (UniProt Q29495); experiment: Inhibition of ovine AANAT at 25 uM by spectrophotometric assay
# [12] = target: Serotonin N-acetyltransferase (Ovis aries) (UniProt Q29495); experiment: Inhibition of ovine AANAT at 25 uM by alpha-KD-coupled spectrophotometric assay
# [13] = target: Serotonin N-acetyltransferase (Ovis aries) (UniProt Q29495); experiment: Inhibition of ovine AANAT at 25 uM by radioactive assay
# T1 sequence (Q29495 whole entry): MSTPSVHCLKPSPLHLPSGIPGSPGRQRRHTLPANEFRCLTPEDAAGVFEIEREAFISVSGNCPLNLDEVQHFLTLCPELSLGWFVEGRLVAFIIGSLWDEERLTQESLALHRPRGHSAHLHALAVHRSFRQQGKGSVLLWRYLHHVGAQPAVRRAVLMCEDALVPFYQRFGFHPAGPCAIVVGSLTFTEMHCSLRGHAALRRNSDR
# Sequence of Serotonin N-acetyltransferase (Ovis aries) (Q29495 whole entry): as above
# Sequence of Histone acetyltransferase KAT2B (Homo sapiens) (Q92831 whole entry, looked up, the tested form may be a part): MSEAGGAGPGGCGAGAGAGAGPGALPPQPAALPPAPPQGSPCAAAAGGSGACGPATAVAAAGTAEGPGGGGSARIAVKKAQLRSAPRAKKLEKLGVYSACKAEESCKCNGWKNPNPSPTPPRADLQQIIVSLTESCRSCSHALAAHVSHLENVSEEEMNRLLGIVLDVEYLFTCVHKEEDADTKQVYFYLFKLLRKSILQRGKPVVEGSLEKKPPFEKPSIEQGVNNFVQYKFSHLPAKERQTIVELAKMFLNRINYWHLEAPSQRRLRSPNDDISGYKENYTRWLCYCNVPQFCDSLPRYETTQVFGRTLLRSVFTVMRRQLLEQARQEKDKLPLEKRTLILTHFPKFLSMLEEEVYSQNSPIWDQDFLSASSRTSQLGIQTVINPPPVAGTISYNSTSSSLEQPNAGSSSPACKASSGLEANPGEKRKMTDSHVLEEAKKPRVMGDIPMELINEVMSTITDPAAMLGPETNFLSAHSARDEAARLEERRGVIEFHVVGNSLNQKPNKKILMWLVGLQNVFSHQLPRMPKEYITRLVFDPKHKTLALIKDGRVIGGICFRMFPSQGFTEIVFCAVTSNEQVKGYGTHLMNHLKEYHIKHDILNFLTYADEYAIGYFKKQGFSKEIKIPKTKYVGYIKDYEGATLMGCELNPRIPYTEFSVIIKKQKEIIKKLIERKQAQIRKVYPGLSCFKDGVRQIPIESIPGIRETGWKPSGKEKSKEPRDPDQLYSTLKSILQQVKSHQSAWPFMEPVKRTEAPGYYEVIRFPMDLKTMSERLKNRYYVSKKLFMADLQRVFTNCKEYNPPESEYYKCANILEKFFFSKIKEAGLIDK
IC50 [1] [µM],inhibition [2] [%],inhibition [3] [%],inhibition [4] [%],inhibition [5] [%],inhibition [10] [%],inhibition [11] [%],inhibition [12] [%],SMILES,other results
,,,11,40,,,,O=C(COc1ccc([N+](=O)[O-])cc1)N/N=C/c1ccccc1COc1ccccc1,
402,74,,,,,,,O=C(O)COc1ccc(/C=N/NC(=O)c2ccc(OCc3ccccc3)cc2)cc1,
,,28,60,65,,,,COc1ccc(/N=N/c2ccc(S(=O)(=O)O)cc2)cc1,
,,,,,41,52,56,COc1ccc(NC(=O)CN2C(=O)/C(=C3\SCN(CCS(=O)(=O)O)C3=O)c3ccccc32)cc1,inhibition [13]: 0%
,,,,,61,70,47,CCc1ccc(/C=N/c2c(C)n(C)n(-c3ccccc3)c2=O)cc1,inhibition [13]: 0%
,,,23,50,,,,O=C1CC(CC(=O)N/N=C/c2c(O)ccc3ccccc23)=NN1,
,13,64,30,41,,,,COc1ccc(/C=N/c2ccc(CC(=O)O)cc2)cc1,

# Second part, the compound before the results:
SMILES,IC50 [1] [µM],inhibition [2] [%],inhibition [3] [%],inhibition [4] [%],inhibition [5] [%],inhibition [10] [%],inhibition [11] [%],inhibition [12] [%],other results
Cc1ccc(CN2C(=O)C(C3SC(=S)N(CCS(=O)(=O)O)C3=O)c3ccccc32)cc1 (stereo not given),25.2,99,54,98,84,,,,
O=C(O)CCCCCN1C(=O)C(C2C(=O)N(Cc3ccc(F)cc3)c3ccccc32)SC1=S (stereo not given),45.2,98,66,74,81,,,,IC50 [6]: 100 µM; Activity [7]: inactive; IC50 [8]: 11.1 µM; Activity [9]: Non-toxic
O=C(CN1C(=O)C(C2SC(=S)N(CCS(=O)(=O)O)C2=O)c2ccccc21)Nc1ccccc1 (stereo not given),15.8,99,70,80,99,,,,
O=C(O)CCCN1C(=O)/C(=C2/C(=O)Nc3ccc(Br)cc32)SC1=S,,,,,,41,52,21,
CC(C)Oc1ccc(C(=O)CC(=O)Nc2ccc(S(=O)(=O)F)cc2)cc1,,,,,,59,43,0,
COC(=O)Nc1ccc(S(=O)(=O)Nc2cc(OC)nc(OC)n2)cc1,,,,24,42,,,,
O=C(O)CCCCCN1C(=O)C(C2C(=O)Nc3ccccc32)SC1=S (stereo not given),52.9,94,78,83,100,,,,
O=C(O)CCCCCN1C(=O)/C(=C2/C(=O)N(CC(=O)O)c3ccc(Br)cc32)SC1=S,,,,,,55,43,11,
CCOc1ccc(C(=O)CC(=O)Nc2ccc(S(=O)(=O)F)cc2)cc1OC,,31,79,100,98,,,,
